In the library only some 4.6% were active in any assay of this set; here they are far more common.
Rtt109 Vps75: blocks Candida albicans Rtt109/Vps75 acetyltransferase activity; Q5AAJ8; purified Rtt109/Vps75, ThioGlo CoA-SH fluorescence, 4 h; inhibition, % at 34.9 µM; 0.16% of 330,000 active;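 active means inhibition of at least 50% in every replicate; inconclusive means best replicate reaches 50% inhibition but some replicates fall short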
Target sequence (Q5AAJ8 whole entry, looked up): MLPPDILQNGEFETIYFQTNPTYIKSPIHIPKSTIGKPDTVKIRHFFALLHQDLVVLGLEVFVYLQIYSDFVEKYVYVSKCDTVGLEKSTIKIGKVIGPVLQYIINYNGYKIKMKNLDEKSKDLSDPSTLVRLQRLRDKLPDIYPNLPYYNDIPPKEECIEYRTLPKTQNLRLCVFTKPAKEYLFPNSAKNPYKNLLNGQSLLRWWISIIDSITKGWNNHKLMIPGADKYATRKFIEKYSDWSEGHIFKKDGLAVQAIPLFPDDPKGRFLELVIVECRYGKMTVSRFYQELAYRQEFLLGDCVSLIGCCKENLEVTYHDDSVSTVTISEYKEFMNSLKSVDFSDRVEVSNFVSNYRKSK
ALR inh: human ALR oxidase inhibition via reduced H2O2; P55789; purified ALR, DTT oxidation, H2O2 HRP-luminol luminescence; inhibition, % (no concentration beside the values); 3.8% of 290,000 active;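 active means mean replicate inhibition above about 79%, with every replicate also reaching it, limit read from the data; inconclusive means only one of the two criteria met; inactive means mean below limit and not every replicate reaching it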
Target sequence (P55789 whole entry, looked up): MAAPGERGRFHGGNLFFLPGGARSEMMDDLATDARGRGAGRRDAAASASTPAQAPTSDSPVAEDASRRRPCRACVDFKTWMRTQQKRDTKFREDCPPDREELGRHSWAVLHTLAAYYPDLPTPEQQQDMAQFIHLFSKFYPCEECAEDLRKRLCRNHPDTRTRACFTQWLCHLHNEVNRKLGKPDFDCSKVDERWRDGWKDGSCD
PfM18AAP inh: blocks P. falciparum M18 aspartyl aminopeptidase | recombinant PfM18AAP, H-Glu-NHMec fluorogenic cleavage | inhibition, % at 7.35 µM | 1.2% of 290,000 active | AID 1822;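 active means inhibition above the campaign mean inhibition over all tested compounds plus 3 SD, cut at about 28% in these data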
HDAC3 inhib: blocks human histone deacetylase 3 | O15379 | recombinant HDAC3, fluorogenic peptide/trypsin coupled, fluorescence | inhibition, % at 8.3 µM | 0.15% of 320,000 active | AID 2718; in the data active means inhibition above about 26%, passing the limit was not always enough; inconclusive means no clear call, values can overlap the other calls
FAS-TE inh: blocks the thioesterase domain of human fatty acid synthase | recombinant FAS-TE, OMFH fluorogenic substrate, fluorescence endpoint | 0.67% of 360,000 active | inhibition, % at 15 µM;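 active means compounds whose normalised, plate-corrected inhibition of enzyme fluorescence in the single-dose primary screen is 50% or more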
UCH37 DUB inh: blocks the human deubiquitinase UCH37 | purified proteasome/UCH37, Ub-AMC cleavage fluorescence | inhibition, % (no concentration beside the values) | 0.33% of 330,000 active | AID 588478;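 active means mean inhibition over replicate wells above about 20%, limit read from the data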
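Signal – fluorescence, ex 355 nm, em 460 nm · System – Proteasome-bound UCH37 · Input – 0.15 nM proteasome as dispensed · Timing – 30 min preincubation with enzyme, 25 min cleavage at room temperature · Read-out basis – percent inhibition of cleavage signal versus uninhibited and no-proteasome wells · Medium – Tris-HCl pH 7.4 with ATP-MgCl2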
Of the large screens only hits and unclear results are named; the others gave an inactive call.

COC(=O)c1ccc(/C=C(\C#N)C(=O)NC(C)c2ccccc2)cc1 (stereo unspecified)	ALR inh 87.2
CC(=NNC(=O)Cc1c(C)[nH][nH]c1=O)c1ccc2ccccc2c1	none (no result: Rtt109 Vps75, ALR inh, PfM18AAP inh, HDAC3 inhib, FAS-TE inh)
COc1ccc(C=NNC(=O)c2ccccc2NC(=O)c2ccco2)c(OC)c1	none (no result: Rtt109 Vps75, ALR inh, PfM18AAP inh, HDAC3 inhib, FAS-TE inh)
COc1ccc(-c2nc(CN3CCC(C(=O)N4CCOCC4)CC3)c(C)o2)cc1OC	none
COc1ccc(CCNC(=S)Nc2cccc(C)c2)cc1	none
O=C(O)CCC(=O)Nc1ccc(C(=O)OCC(=O)c2ccc(Cl)cc2Cl)cc1	ALR inh 96.5
O=C(CNC(=O)c1ccccn1)NN=Cc1ccccc1	none (no result: Rtt109 Vps75, ALR inh, PfM18AAP inh, HDAC3 inhib, FAS-TE inh)
O=C(CSC1=NCCS1)Nc1cccc2ccccc12	ALR inh 98.3
Cc1nnc(SCC(=O)NNC(=O)COc2ccc(Cl)cc2)n1C	HDAC3 inhib inconclusive
CCOC(=O)/C=C/S(=O)(=O)c1ccc(NC(C)=O)cc1	Rtt109 Vps75 123.6, ALR inh 98.1
COCCNC(=O)c1nc2ccccc2s1	none
N#Cc1c(Cl)nc(NN=Cc2ccccc2)c(Cl)c1Cl	none (no result: Rtt109 Vps75, ALR inh, PfM18AAP inh, HDAC3 inhib, FAS-TE inh)
O=C(N[C@@H](Cc1ccccc1)C(=O)CCl)OCc1ccccc1	ALR inh 97.5 (no result: PfM18AAP inh)
CCOc1ccc(-c2nc(CSCC(=O)NC3CCCc4ccccc43)c(C)o2)cc1 (stereo unspecified)	ALR inh 96
COC(=O)C(N)Cc1ccc(O)cc1 (stereo unspecified)	none
CCOc1ccc(C=NNc2ccccn2)cc1	none (no result: Rtt109 Vps75, ALR inh, PfM18AAP inh, HDAC3 inhib, FAS-TE inh)
N#CCC(=O)N/N=C/c1cc([N+](=O)[O-])ccc1N1CCOCC1	none (no result: Rtt109 Vps75, UCH37 DUB inh)
O=C(Nc1ncnc2c1C(c1ccccc1)c1c(ccc3ccccc13)O2)c1ccccc1 (stereo unspecified)	FAS-TE inh 96 (no result: PfM18AAP inh)
CCOc1ccc(-c2nc(CSCC(=O)NCc3ccco3)c(C)o2)cc1	ALR inh 98
CC1CN(C2CCCCC2)c2nc3c(c(=O)[nH]c(=O)n3C)n2C1 (stereo unspecified)	ALR inh 95.2
CCN(CC)C(=O)C1CCCN(c2ccc([N+](=O)[O-])cc2C=NNC(=O)c2cccc(O)c2)C1 (stereo unspecified)	none (no result: Rtt109 Vps75, ALR inh, PfM18AAP inh, HDAC3 inhib, FAS-TE inh)
CCOC(=O)C1=C(C)NC(=O)NC1c1ccc(OCC(=O)Nc2ccccc2)c(OC)c1 (stereo unspecified)	none
S=C(NCCc1ccccc1)NN=CC1CCCCC1	none (no result: Rtt109 Vps75, ALR inh, PfM18AAP inh, HDAC3 inhib, FAS-TE inh)
COc1ccc(OC)c(C2C(C#N)=C(N)Oc3cc(C)[nH]c(=O)c32)c1 (stereo unspecified)	none
CCOC(=O)Nc1ccc(OC)cc1S(=O)(=O)N1CCCCC1	UCH37 DUB inh 29.3
O=C(O)c1ccccc1-c1ccc(C=c2sc3nc4cc(Br)cnc4n3c2=O)o1	UCH37 DUB inh 42.9 (no result: Rtt109 Vps75, ALR inh, PfM18AAP inh, HDAC3 inhib)
O=C(NCc1ccncc1)c1cccc(S(=O)(=O)Nc2ccc(SC(F)F)cc2)c1	none (no result: PfM18AAP inh)
CCCC(C(=O)O)N1C(=O)/C(=C/c2cccn2C)SC1=S (stereo unspecified)	UCH37 DUB inh 22.5
Nc1oc2ccccc2c1C(=O)Cc1ccccc1O[C@@H]1O[C@H](CO)[C@@H](O)[C@H](O)[C@H]1O	ALR inh 90.3 (no result: PfM18AAP inh)
COc1ccc2c(c1)N(C)/C(=C/c1cccc[n+]1C)S2	ALR inh 97
CCOC(=O)C1=C(c2ccccc2)N=c2sc(=Cc3ccc(O)cc3)c(=O)n2C1c1cccs1 (stereo unspecified)	none (no result: Rtt109 Vps75, ALR inh, PfM18AAP inh, HDAC3 inhib, FAS-TE inh)
Cc1ccc(-c2nc(CS(=O)(=O)CC(=O)NC3CC3)c(C)o2)cc1	none
COc1ccc(NC(=O)CSc2nnc(-c3ccco3)c(-c3ccco3)n2)cc1OC	ALR inh 90, PfM18AAP inh 31
COc1ccc(-c2nn(-c3ccccc3)cc2/C=N/O)cc1OC	none (no result: UCH37 DUB inh)
Cc1ccc(CN2CCN(N=Cc3cccnc3)CC2)c(C)c1	none (no result: Rtt109 Vps75, ALR inh, PfM18AAP inh, HDAC3 inhib, FAS-TE inh)
O=C(/C=C/c1ccc(F)cc1)c1cc(Br)ccc1O	none
CC(=NNC(=O)Cc1c(C)[nH][nH]c1=O)c1ccc(Cl)c(Cl)c1	none (no result: Rtt109 Vps75, ALR inh, PfM18AAP inh, HDAC3 inhib, FAS-TE inh)
O=C(CSS(=O)(=O)O)N1CCN(C(=O)c2ccoc2)CC1	ALR inh 98.2
NC(=S)NN=Cc1cccc(O)c1O	none (no result: Rtt109 Vps75, ALR inh, PfM18AAP inh, HDAC3 inhib, FAS-TE inh)
O=C(c1nn2c(C(F)(F)F)cc(-c3ccco3)nc2c1Br)N1CCCc2ccccc21	none
Cc1ccc(NC2CCCCC2NS(=O)(=O)c2ccccc2)c(C)c1 (stereo unspecified)	ALR inh 86
CC(C)C(C)(C#N)NC(=O)CSc1nc2scc(-c3ccco3)c2c(=O)n1-c1ccccc1 (stereo unspecified)	none
Cc1ccc(/C=[N+](\[O-])c2ccc(N(C)C)cc2)c2nsnc12	PfM18AAP inh 30.7 (no result: Rtt109 Vps75, ALR inh, HDAC3 inhib)
Cc1cccc(Nc2nc(-c3ccc(O)cc3O)cs2)n1	ALR inh 97
CCN1CCCc2cc(CN(CCN3CCOCC3)C(=S)Nc3cc(F)cc(F)c3)ccc21	ALR inh 94
